Columns and labels:
[1] = target: T1, Melatonin receptor type 1A (Homo sapiens, UniProt P48039); experiment: Displacement of 2-[125I]-Iodomelatonin from human MT1 receptor transfected in CHO cell membranes after 120 mins
Procedure, shortened: (§1)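 Membranes from CHO cells stably expressing the receptor were pelleted and homogenized in Tris 5 mM/EDTA 2 mM, then held at -80 °C. Assay buffer was 50 mM Tris-HCl pH 7.4 with 5 mM MgCl2. Radioligand was 20 pM, with nonspecific binding defined by 1 μM melatonin.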

[2] = Displacement of 2-[125I]-Iodomelatonin from human MT2 receptor transfected in CHO cell membranes after 120 mins; procedure, shortened: as §1
[3] = system: CHO; experiment: (§2) Intrinsic activity at human MT2 receptor transfected in CHO cell membranes after 1 hr by [35S]GTPgammaS binding assay
Procedure, shortened: (§3)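 Transfected CHO membranes at 20 μg/mL were incubated in 20 mM HEPES pH 7.4 with 100 mM NaCl, 3 μM GDP, 3 mM MgCl2 and 20 μg/mL saponin. 0.2 nM [35S]GTPγS was added and incubation ran 1 h at room temperature. Nonspecific binding was defined by 10 μM GTPγS, with 1 μM melatonin as reference. Filtration was on GF/B. Curves used 7 concentrations in duplicate, giving EC50 and Emax.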

[4] = as §2; procedure, shortened: as §3
[5] = target: T1, Melatonin receptor type 1A; experiment: Intrinsic activity at human MT1 receptor transfected in CHO cell membranes after 1 hr by [35S]GTPgammaS binding assay; format: functional; procedure, shortened: as §3
[6] = organism: Homo sapiens; experiment: Selectivity ratio of Ki for human MT1 receptor to Ki for human MT2 receptor

T1 sequence (P48039 whole entry): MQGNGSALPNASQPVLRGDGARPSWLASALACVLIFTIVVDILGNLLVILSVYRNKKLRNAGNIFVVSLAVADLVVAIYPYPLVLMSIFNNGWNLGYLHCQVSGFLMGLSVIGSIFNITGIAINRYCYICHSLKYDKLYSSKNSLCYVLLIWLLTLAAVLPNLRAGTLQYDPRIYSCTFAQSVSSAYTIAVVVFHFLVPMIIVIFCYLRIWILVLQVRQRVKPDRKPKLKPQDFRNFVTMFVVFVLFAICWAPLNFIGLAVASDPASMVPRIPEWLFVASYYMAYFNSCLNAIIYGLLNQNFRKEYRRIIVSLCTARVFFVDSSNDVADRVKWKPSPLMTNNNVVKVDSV

SMILES | Ki [1] | EC50 [4] | EC50 [5] | Emax [5] | Ratio Ki [6] | Ki [2] | Emax [3]
CC(=O)NC[C@H]1CCc2ccccc2N1Cc1ccccc1 | 45 nM | 1.9 nM | 192 nM | 52% |  | 0.1 nM | 80%
CC(=O)NC[C@@H]1CCc2ccccc2N1Cc1ccccc1 | 122 nM | 19 nM |  |  |  | 6.2 nM | 60%
CCC(=O)NCc1ccc2c(OC)cccc2n1 | > 10000 nM |  |  |  |  | 4450 nM | 
CCC(=O)NCC1CCc2c(OC)cccc2N1Cc1ccccc1 (racemic) | 17 nM | 0.9 nM | 177 nM | 79% | > 10000 | 0.001 nM | 111%
CCC(=O)NCC1CCc2cc(OC)ccc2N1Cc1ccccc1 (racemic) | 186 nM | 4.6 nM |  |  |  | 1.5 nM | 75%
CCC(=O)NCC1CCc2ccc(OC)cc2N1Cc1ccccc1 (racemic) | 214 nM | 25 nM |  |  |  | 26 nM | 42%
CCC(=O)NCC1CCc2ccccc2N1Cc1ccccc1 (racemic) | 37 nM | 0.4 nM | 36 nM | 42% | > 400 | 0.09 nM | 73%
CC(=O)NCC1CCc2ccccc2N1Cc1ccccc1 (racemic) | 45 nM | 0.4 nM | 31 nM | 35% |  | 0.04 nM | 60%
O=C(NCC1CCc2ccccc2N1Cc1ccccc1)C1CC1 (racemic) | 291 nM | 0.3 nM |  |  |  | 0.2 nM | 38%
O=C(NCC1CCc2ccccc2N1Cc1ccccc1)C1CCC1 (racemic) | 633 nM |  |  |  |  | 6.2 nM | < 15%
CCC(=O)NCC1CCc2ccccc2N1C (racemic) | 0.7 nM | 0.6 nM | 0.9 nM | 69% |  | 0.2 nM | 122%
CC(=O)NCC1CCc2ccccc2N1CCc1ccccc1 (racemic) | 171 nM |  |  |  |  | 3 nM | < 15%
CCCN1c2ccccc2CCC1CNC(C)=O (racemic) | 5.8 nM | 0.2 nM | 2 nM | 39% |  | 0.1 nM | 58%
CCC(=O)NCC1CCc2ccccc2N1CC(=O)NC (racemic) | > 10000 nM |  |  |  |  | 385 nM | 
CCC(=O)NCC1CCc2ccccc2N1c1ccccc1 (racemic) | 1.6 nM | 0.5 nM | 6.2 nM | 69% |  | 0.06 nM | 90%
CCC(=O)NCCC1CCc2ccccc2N1Cc1ccccc1 (racemic) | 326 nM | 4.7 nM |  |  |  | 1.6 nM | 59%

Further lines, with some results ahead:

Ki [1] | EC50 [4] | EC50 [5] | Emax [5] | Ratio Ki [6] | SMILES | Ki [2] | Emax [3]
57 nM | 165 nM | 906 nM | 70% |  | CCC(=O)NCC1CCc2c(cccc2OC)N1 (racemic) | 21 nM | 98%
13 nM | 27 nM | 242 nM | 37% |  | CCC(=O)NCC1CCc2ccccc2N1 (racemic) | 2.2 nM | 
480 nM |  |  |  |  | CCNC(=O)NCC1CCc2c(cccc2OC)N1 (racemic) | 114 nM | 
115 nM | 356 nM | 2420 nM | 30% |  | CCNC(=O)NCC1CCc2ccccc2N1 (racemic) | 17 nM | 80%
> 1000 nM |  |  |  |  | CCNC(=S)NCC1CCc2c(cccc2OC)N1 (racemic) | > 1000 nM | 
305 nM | 1430 nM | 2660 nM | 35% |  | CCNC(=S)NCC1CCc2ccccc2N1 (racemic) | 90 nM | 72%
5 nM | 10 nM | 160 nM | 92% |  | CCNC(=O)NCC1CCc2c(OC)cccc2N1C (racemic) | 1.4 nM | 105%
5.3 nM | 6.2 nM | 110 nM | 69% |  | CCNC(=O)NCC1CCc2ccccc2N1C (racemic) | 3.4 nM | 97%
132 nM | 13 nM | 393 nM | 44% |  | CCNC(=O)NCC1CCc2c(OC)cccc2N1Cc1ccccc1 (racemic) | 2.9 nM | 107%
0.03 nM | 0.5 nM | 1.7 nM | 112% |  | CCC(=O)NCC1CCc2c(OC)cccc2N1C (racemic) | 0.5 nM | 122%
22 nM | 66 nM | 809 nM | 76% |  | CCNC(=S)NCC1CCc2ccccc2N1C (racemic) | 15 nM | 73%
